Screening results as filed in PubChem.
The sample as a whole holds a higher share of hits than the screen did.
bCat KO growth – beta-catenin-lacking colon tumor cell growth suppression | HCT116 beta-catenin knockout viability, CellTiter-Glo, 60 h; stronger effect = lower value | viability, % at 10 µM | actives 1.5% (n = 140,000) | AID 818;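 active = viability at or under a set limit, the compound median less 4 SD, cut at about 6% in these data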;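 note: 0% = Hyamine 1622 control at 20 µM and 100% = untreated cell control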
Lung fibro prol – blocks proliferation of human lung fibroblasts | actives 1.1% (n = 85,000) | viability, % at 10 µM | LL 47 human lung fibroblast viability, ATP luminescence; stronger effect = lower value;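 active = viability at or below 50% in the single dose screen; inactive = viability above 50%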;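 note: compound exposure lasted 72 h before the ATP readout; 100% = median luminescence of untreated cell-only wells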
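Assay system: human lung fibroblast line LL 47, low passage. Input: 1,150 fibroblasts seeded per well. Times: overnight cell rest, 72 h compound treatment at 37 °C. Evaluation: % viability of median cell-only signal. Technique: luminescent ATP detection, CellTiter-Glo. Control set: cell-only wells, no compound.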
PTEN del growth – growth suppressors of cells with PTEN tumor suppressor deletion | viability, % at 10 µM | actives 1.2% (n = 140,000) | HCT116 PTEN-null viability, CellTiter-Glo, 60 h; stronger effect = lower value;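 active = viability at or below a set limit, 4 SD under the median of all tested compounds, cut at about 3.7% in these data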;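 note: PTEN knockout HCT116 line with beta catenin targeted HCT116 as companion control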
H69AR inhibit – growth inhibitors of human H69AR lung tumor cells; viability, % at 10 µM; H69AR lung tumor viability, ATP luminescence, 72 h; stronger effect = lower value; actives 6% (n = 85,000);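 active = viability at or below 40%; inactive = viability above 40%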;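 note: multidrug resistant small cell line overexpressing MRP-1 efflux transporter; 100% = mean luminescence of untreated control wells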
HUVEC inhibit – blocks proliferation of human endothelial cells. HUVEC proliferation, CellTiter-Glo luminescence, 72 h; stronger effect = lower value. viability, % at 10 µM (by protocol). actives 1.1% (n = 86,000);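 active = viability at or below 30%; inactive = viability above 30%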;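 note: 100% = median luminescence of DMSO-only cell control wells on each plate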
Starred values were filed as active, the others as inactive.

Results for COc1ccccc1-c1nnc2n1N=C(c1ccc(O)c(O)c1)CS2 ?
bCat KO growth: 20; Lung fibro prol: 38*; PTEN del growth: 15; H69AR inhibit: 21*; HUVEC inhibit: 51

Results for O=S(=O)(Nc1cc(C(F)(F)F)ccc1N1CCOCC1)c1ccc2ccccc2c1 ?
bCat KO growth: 74; PTEN del growth: 72

What do the screens show for `C/C(CC(=O)N(C(C)C)C(C)C)=N\NC(=O)c1ccccc1Br`?
bCat KO growth: 81; PTEN del growth: 103

How did CCOc1ccc2nc(SCC(=O)Nc3ccc4c(c3)OCCO4)[nH]c2c1 do in these assays?
bCat KO growth: 100; Lung fibro prol: 104; PTEN del growth: 99; H69AR inhibit: 89; HUVEC inhibit: 94

How did O=C1C2CSCN2C(=O)CN1CCCN1CCN(C(c2ccccc2)c2ccccc2)CC1 (configuration not stated) do in these assays?
bCat KO growth: 92; PTEN del growth: 98

Results for O=S(=O)(CCSc1ccccn1)c1nc2ccccc2s1 ?
bCat KO growth: 35; Lung fibro prol: 43*; PTEN del growth: 53; H69AR inhibit: 1.9*; HUVEC inhibit: 37

How did C=C1C(O)C[C@H]2C(=C)CCC3[C@H](OC(=O)[C@]3(O)CO)[C@@H]12 (some centres not stated) do in these assays?
bCat KO growth: 0.7*; PTEN del growth: 0.5*

How did CCCCOC(=O)N/N=C/C=C/c1ccccc1 do in these assays?
bCat KO growth: 93; PTEN del growth: 86

Results for COc1cc(C(=O)N2CCC(n3c(C)nc4cc(F)ccc43)CC2)cc(OC)c1OC ?
bCat KO growth: 88; Lung fibro prol: 104; PTEN del growth: 93; H69AR inhibit: 84; HUVEC inhibit: 90

What do the screens show for `Cc1ncc(CCl)c2c1OC(C)(C)OC2`?
bCat KO growth: 100; Lung fibro prol: 97; PTEN del growth: 96; H69AR inhibit: 2.8*; HUVEC inhibit: 79

What do the screens show for `COC(=O)Nc1nc2c(s1)CCCC2`?
bCat KO growth: 1.1*; Lung fibro prol: 96; PTEN del growth: 1.0*; H69AR inhibit: 98; HUVEC inhibit: 89

Results for COc1ccc(/C=N/NC(=O)c2nc(Cl)c(Cl)c(N)c2Cl)cc1COc1ccccc1F ?
bCat KO growth: 13; PTEN del growth: 20

Results for c1ccc(C2CC(c3ccccc3)n3c(nc4ccccc43)N2)cc1 (configuration not stated) ?
bCat KO growth: 76; PTEN del growth: 72

How did CCCN(CC(=O)Nc1ccc(F)c(F)c1F)CC(=O)Nc1c(Cl)cccc1Cl do in these assays?
bCat KO growth: 72; PTEN del growth: 64

Results for COC(=O)c1ccc(NC2(C#N)C(=O)Nc3ccccc32)cc1 (configuration not stated) ?
bCat KO growth: 87; Lung fibro prol: 95; PTEN del growth: 88; H69AR inhibit: 23*; HUVEC inhibit: 86

What do the screens show for `S=C(N/N=C/c1ccccc1)N1CCOCC1`?
bCat KO growth: 81; PTEN del growth: 80

What do the screens show for `O=C(CSc1nc(-c2ccccc2)c(-c2ccccc2)[nH]1)NCCN1C(=O)CSC1=O`?
bCat KO growth: 10; Lung fibro prol: 55; PTEN del growth: 12; H69AR inhibit: 21*; HUVEC inhibit: 31

Results for COc1ccc(/C=N/Nc2nnc(-c3ccccc3)c(=O)[nH]2)cc1 ?
bCat KO growth: 4.5*; PTEN del growth: 2.9*

Results for O=C(NC1CCCC1)c1cnn2c(C(F)(F)F)cc(-c3ccc4c(c3)OCO4)nc12 ?
bCat KO growth: 11; Lung fibro prol: 84; PTEN del growth: 7; H69AR inhibit: 17*; HUVEC inhibit: 28*

How did Cc1ccc2[nH]c3c(c2c1)CN(C(=O)CN1c2ccc(F)cc2CCC1C)CC3 (configuration not stated) do in these assays?
bCat KO growth: 12; Lung fibro prol: 95; PTEN del growth: 15; H69AR inhibit: 11*; HUVEC inhibit: 63

What do the screens show for `CC/C(=N\NC(=O)c1ccc(CN(C)S(=O)(=O)c2ccc(C)cc2)cc1)c1ccc(OC(F)F)cc1`?
bCat KO growth: 70; PTEN del growth: 82

Results for CCOC(=O)c1ccc(N=c2sc(C(=O)OC)cc(=O)n2Cc2ccc3c(c2)OCO3)cc1 ?
bCat KO growth: 6; Lung fibro prol: 96; PTEN del growth: 14; H69AR inhibit: 33*; HUVEC inhibit: 82

What do the screens show for `COc1cc(C(=O)NNC2=CC(=O)CC(C)(C)C2)cc(OC)c1OC`?
bCat KO growth: 98; PTEN del growth: 91

Results for CCCCCn1c(CN2CCN(c3cccc(Cl)c3)CC2)nc2c1c(=O)[nH]c(=O)n2C ?
bCat KO growth: 60; Lung fibro prol: 84; PTEN del growth: 48; H69AR inhibit: 39*; HUVEC inhibit: 64

Results for CCOC(=O)c1c(CSC(=N)N)n(-c2ccc(Br)cc2)c2cc(Br)c(OC(C)=O)cc12 ?
bCat KO growth: 1.3*; PTEN del growth: 1.6*

Results for CCCCc1ccc(N=N/C(C(=O)Nc2cc(OC)c(NC(C)=O)cc2OC)=C(/C)O)cc1 ?
bCat KO growth: 95; PTEN del growth: 89

Results for COc1ccc(-c2nn(-c3ccccc3)cc2/C=N/NC(=O)c2ccc(Br)o2)cc1 ?
bCat KO growth: 5.0*; PTEN del growth: 6

Results for c1ccc(-c2c(-c3ccccc3)n(Cc3ccco3)c3ncnc(NCCCn4ccnc4)c23)cc1 ?
bCat KO growth: 59; Lung fibro prol: 86; PTEN del growth: 54; H69AR inhibit: 9.1*; HUVEC inhibit: 44

What do the screens show for `CCn1c(SCC(=O)Nc2cc(OC)ccc2OC)nnc1C1CCCCC1`?
bCat KO growth: 90; Lung fibro prol: 109; PTEN del growth: 102; H69AR inhibit: 85; HUVEC inhibit: 102

How did Cc1cccc(C)c1OCC(=O)Nc1oc(-c2ccccc2)c(-c2ccccc2)c1C#N do in these assays?
Lung fibro prol: 96; H69AR inhibit: 27*; HUVEC inhibit: 68

How did COc1cc(/C=C2\C(=O)N(CCC#N)N=C2C)c(Br)cc1OC(C)C do in these assays?
bCat KO growth: 84; Lung fibro prol: 85; PTEN del growth: 77; H69AR inhibit: 16*; HUVEC inhibit: 69

Results for COc1ccc2cc(C(c3nnnn3C3CCCCC3)N3CCCCCC3)c3nnnn3c2c1 (configuration not stated) ?
Lung fibro prol: 87; H69AR inhibit: 35*; HUVEC inhibit: 85

Results for O=C(NNC(=S)Nc1ccc(OC(F)F)cc1)c1cc2c(s1)CCCC2 ?
bCat KO growth: 87; PTEN del growth: 96
